Source: ChEMBL document CHEMBL1138406, “Bioactive pregnanes from Nerium oleander” (J Nat Prod, 2007)
pIC50: −log10 of the molar value. Values after ≈ are worked out from the molar mass of the structure shown.

Legend:
[1] = Effect on calcein accumulation in multidrug resistant human 2780 AD cells at 0.25 ug/mL relative to control; assay type: functional
Summary of the method: (§1)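 Calcein (formed from calcein AM by cellular esterase) accumulated in multidrug-resistant ovarian cancer 2780 AD cells. Read in the presence of 0.25, 2.5 or 25 µg/mL test compound and expressed as % of control. Means of triplicate determinations.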

[2] = Effect on calcein accumulation in multidrug resistant human 2780 AD cells at 2.5 ug/mL relative to control; assay type: functional; summary of the method: as §1
[3] = Effect on calcein accumulation in multidrug resistant human 2780 AD cells at 25 ug/mL relative to control; assay type: functional; summary of the method: as §1
HepG2 = experiment: Cytotoxicity against human HepG2 cells; assay type: cell-based
Summary of the method: (§2)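 IC50 in µg/mL, taken as the mean of duplicate determinations.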

[4] = Effect on calcein accumulation in multidrug resistant human 2780 AD cells at 0.25 ug/mL relative to verapamil; assay type: functional
[5] = Effect on calcein accumulation in multidrug resistant human 2780 AD cells at 2.5 ug/mL relative to verapamil; assay type: functional
[6] = Effect on calcein accumulation in multidrug resistant human 2780 AD cells at 25 ug/mL relative to verapamil; assay type: functional
[7] = Cytotoxicity against human WI38 cells; assay type: cell-based; settings: WI-38; summary of the method: as §2
WI-38 VA13 = experiment: Cytotoxicity against human VA13 cells; assay type: cell-based; summary of the method: as §2
A549 [8] = experiment: Inhibition of ICAM1 induction in human A549 cells; assay type: functional, cell-based; settings: for pIC50: read-out: IC50
Summary of the method: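 A549 cells pretreated 1 h with a range of test concentrations, then stimulated with IL-1α for 6 h. Surface ICAM-1 detected with primary and secondary antibodies plus enzyme substrate, absorbance at 415 nm. Triplicate cultures, IC50 derived.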

A549 [9] = experiment: Cytotoxicity against human A549 cells by MTT assay; assay type: cell-based; settings: for pIC50: read-out: IC50
Summary of the method: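 A549 cells exposed to serial dilutions for 24 h. Viability (%) read by MTT and used to derive IC50. Triplicate cultures.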

| SMILES | Activity [1] [%] | Activity [2] [%] | Activity [3] [%] | IC50 (HepG2) [µg/mL] | Activity [4] [%] | Activity [5] [%] | Activity [6] [%] | IC50 [7] [µg/mL] | IC50 (WI-38 VA13) [µg/mL] | pIC50 (A549 [8]) | pIC50 (A549 [9]) | IC50 (A549 [8]) [µM] | IC50 (A549 [9]) [µM] |
| --- | --- | --- | --- | --- | --- | --- | --- | --- | --- | --- | --- | --- | --- |
| COc1ccc(CCN(C)CCCC(C#N)(c2ccc(OC)c(OC)c2)C(C)C)cc1OC (stereo not given) [VERAPAMIL] | 97 | 109 | 148 |  |  |  |  |  |  |  |  |  |  |
| C[C@]12C(=O)C[C@H]3[C@@H](C=CC4=CC(=O)CC[C@@]43C)[C@@H]1CC[C@@H]2[C@H](O)CO [NERIDIENONE B] | 110 | 154 | 148 | > 100 | 113 | 141 | 100 | 73.5 (≈ 213 µM) | > 100 |  |  |  |  |
| C[C@@H](O)[C@H]1CC[C@H]2[C@@H]3C=CC4=CC(=O)CC[C@]4(C)[C@H]3CC(=O)[C@]12C | 116 | 127 | 138 | 49.2 (≈ 150 µM) | 120 | 117 | 93 | 66.4 (≈ 202 µM) | 57.4 (≈ 175 µM) | < 3.52 | < 3.52 |  |  |
| CC(=O)[C@]12O[C@H]1C[C@H]1[C@@H]3C=CC4=CC(=O)CC[C@]4(C)[C@H]3C[C@@H](O)[C@@]12C | 103 | 108 | 99 | 62.1 (≈ 181 µM) |  |  |  | 51.1 (≈ 149 µM) | 73.1 (≈ 213 µM) |  |  | > 100 | > 100 |
| C[C@]12C(=O)C[C@H]3[C@@H](C=CC4=CC(=O)CC[C@@]43C)[C@@H]1CC[C@@H]2C(=O)CO | 110 | 105 | 140 | 94.9 (≈ 277 µM) |  |  |  | 48.1 (≈ 140 µM) | 87.7 (≈ 256 µM) |  |  |  |  |
| CC(=O)C1=CC[C@H]2[C@@H]3C=CC4=CC(=O)CC[C@]4(C)[C@H]3C[C@@H](O)[C@]12C [NERIDIENONE A] | 109 | 92 | 107 | 2.5 (≈ 7.66 µM) |  |  |  | 4.9 (≈ 15 µM) | 0.68 (≈ 2.08 µM) | 5.15 | 4.27 |  |  |
